The text below walks through data of ChEMBL document CHEMBL1143104, “Identification and characterization of pyrrolidine diastereoisomers as potent functional agonists and antagonists of the human melanocortin-4 receptor” (Bioorg Med Chem Lett, 2008).

One series deals with Melanocortin receptor 3 (Homo sapiens, UniProt P41968). As to the kind of experiment: Binding affinity to MC3R.
In another series the target is Melanocortin receptor 5 (Homo sapiens, UniProt P33032). The series is described as follows: Binding affinity to MC5R.
Chain of Melanocortin receptor 5 (P33032 whole entry): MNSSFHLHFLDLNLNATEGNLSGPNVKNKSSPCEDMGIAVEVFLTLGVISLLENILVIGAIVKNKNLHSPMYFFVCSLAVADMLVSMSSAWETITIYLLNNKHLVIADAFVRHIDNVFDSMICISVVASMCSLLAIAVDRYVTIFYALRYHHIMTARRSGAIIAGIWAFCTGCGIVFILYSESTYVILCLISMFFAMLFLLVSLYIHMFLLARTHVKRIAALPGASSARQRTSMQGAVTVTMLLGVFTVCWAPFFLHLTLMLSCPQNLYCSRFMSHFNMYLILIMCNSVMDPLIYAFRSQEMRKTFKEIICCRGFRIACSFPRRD
Series [1] can be described thus: Clearance in rat at 2.5 mg/kg, iv. It counts as ADME, organism-based. The arrangement: dose 2.5 mg/kg, route intravenous. Conditions: in vivo. An outline of the steps: (§1)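 Rat pharmacokinetics: single 2.5 mg/kg iv injection and separately 10 mg/kg oral gavage. Plasma CL, Vd, t1/2, AUC, Cmax, Tmax and oral bioavailability were derived. Whole-brain concentration was measured at 1 and 4 h after oral dosing and expressed as a brain/plasma ratio. Values are the average of three animals.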

Series [2] is described as follows: Volume of distribution in rat in rat at 2.5 mg/kg, iv. Details: dose 2.5 mg/kg, route intravenous. The note with it: in vivo. It counts as ADME, organism-based. An outline of the steps:
as §1

The nature of series [3]: Half life in rat at 2.5 mg/kg, iv. It counts as ADME, organism-based. The arrangement: dose 2.5 mg/kg, route intravenous. The note with it: in vivo. An outline of the steps: as §1
The nature of series [4]: AUC in rat at 2.5 mg/kg, iv. Details: dose 2.5 mg/kg, route intravenous. It counts as ADME, organism-based. The note with it: plasma. An outline of the steps: as §1
The nature of series [5]: Cmax in rat at 10 mg/kg, po. The note with it: in vivo. The arrangement: dose 10 mg/kg, route oral. It counts as ADME, organism-based. An outline of the steps: as §1
Series [6] can be described thus: Tmax in rat at 10 mg/kg, po. It counts as ADME, organism-based. The arrangement: dose 10 mg/kg, route oral. Conditions: in vivo. An outline of the steps: as §1
The nature of series [7]: AUC in rat at 10 mg/kg, po. It counts as ADME, organism-based. The arrangement: dose 10 mg/kg, route oral. The note with it: plasma. An outline of the steps: as §1
Series [8] in a line: Drug level in rat brain at 10 mg/kg, po after 4 hrs. The note with it: read-out: Drug uptake. It counts as ADME, organism-based. The arrangement: dose 10 mg/kg, route oral. An outline of the steps: as §1
A short description of series [9]: Ratio of drug level in brain to plasma in rat at 10 mg/kg, po after 4 hrs. It counts as ADME, organism-based. The arrangement: dose 10 mg/kg, route oral. Conditions: read-out: BPR. An outline of the steps:
as §1

Series [10] in a line: Apparent permeability across human Caco-2 cells from apical to basolateral side. It counts as ADME, cell-based. An outline of the steps:
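Caco-2 monolayer permeability, apical-to-basolateral Papp in nm/s. The (b to a)/(a to b) ratio was also determined as an efflux measure.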

A further series has as its system Caco-2. As to the kind of experiment: Ratio of permeability across human Caco-2 cells from basolateral to apical side to apical to basolateral side. It counts as ADME, cell-based.
Series [11] is described as follows: Distribution coefficient, log D by shake flask method. It counts as physicochemical. The note with it: octanol/water. An outline of the steps:
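log D was measured by the shake-flask method.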

The nature of series [12]: Ratio of drug level in brain to plasma in po dosed DIO rat after 7 days. It counts as ADME, organism-based. Conditions: read-out: BPR. An outline of the steps: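 Chronic study in DIO rats given 3, 10 or 30 mg/kg orally once daily. A satellite group was sampled on day 1 and day 7 for plasma concentration-time profiles and brain/plasma ratio.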
Series [13] is described as follows: Bioavailability in rat at 10 mg/kg, po. It counts as ADME, organism-based. Conditions: in vivo. An outline of the steps:
as §1

For series [14], the target named is T1, Melanocortin receptor 4 (Homo sapiens, UniProt P32245). As to the kind of experiment: Displacement of [125I]NDP-MSH from human MC4 receptor expressed in HEK293 cells. It counts as cell-based. An outline of the steps: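 HEK293 cells expressing human MC4R, radioligand competition binding with [125I]-NDP-MSH. Ki values are the average of two or more independent measurements.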
T1 sequence (P32245 whole entry): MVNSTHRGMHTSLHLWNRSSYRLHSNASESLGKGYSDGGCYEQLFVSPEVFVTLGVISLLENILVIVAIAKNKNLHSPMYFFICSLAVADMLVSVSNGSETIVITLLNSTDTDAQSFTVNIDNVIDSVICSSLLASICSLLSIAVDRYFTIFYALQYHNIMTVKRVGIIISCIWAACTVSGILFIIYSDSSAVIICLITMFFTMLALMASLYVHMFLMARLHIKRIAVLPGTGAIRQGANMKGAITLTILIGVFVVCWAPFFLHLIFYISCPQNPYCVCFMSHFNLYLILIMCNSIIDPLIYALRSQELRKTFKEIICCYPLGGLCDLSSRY

Series [15] concerns the target T1, Melanocortin receptor 4. The series is described as follows: Agonist activity at human MC4 receptor expressed in CHO cells assessed as accumulation of cAMP production. It counts as functional, cell-based. An outline of the steps: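 CHO cells transfected with human MC4R were stimulated by compound and accumulated cAMP was measured by ELISA. Intrinsic activity is expressed relative to α-MSH. Representative experiments were run 2–8 times.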

Chain of Melanocortin receptor 3 (P41968 whole entry): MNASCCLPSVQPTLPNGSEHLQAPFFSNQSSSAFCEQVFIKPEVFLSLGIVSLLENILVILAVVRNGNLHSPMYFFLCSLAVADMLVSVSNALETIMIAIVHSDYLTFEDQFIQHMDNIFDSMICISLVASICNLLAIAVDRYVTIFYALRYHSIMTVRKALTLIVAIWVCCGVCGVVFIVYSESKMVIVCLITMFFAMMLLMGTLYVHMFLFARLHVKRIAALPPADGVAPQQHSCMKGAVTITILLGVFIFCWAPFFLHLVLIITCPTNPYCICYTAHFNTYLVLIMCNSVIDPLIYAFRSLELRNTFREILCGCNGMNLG

As for `Cc1ccc(N2CCN(C(=O)[C@@H]3CN(C4CCOCC4)C[C@H]3c3ccc(Cl)cc3)CC2)c([C@@H](NC(=O)CCN(C)C)C(C)C)c1` (stereo in doubt; 13b-1), the inhibitory constant (Ki) on Melanocortin receptor 3 came to 260 nM; at Melanocortin receptor 5 it was 800 nM; on Melanocortin receptor 4 [14] it was 1 nM. This compound also had a clearance in [1] of 129 mL/min/kg. This compound gave a distribution volume (Vd) in series [2] of 80 L/kg. This compound also had a half-life in series [3] of 7.1 h. For the same compound, the AUC in series [4] worked out at 307 ng·h/mL; in [7], 114 ng·h/mL. The highest concentration (Cmax) in [5] worked out at 14 ng/mL. In addition, the time of peak concentration (Tmax) in series [6] worked out at 2.7 h. The concentration at 4 h in [8] was determined as 19 ng/g. In [9], the Kp at 4 h is 3. Moreover, the Papp A→B in series [10] stood at 0.16 ×10⁻⁶ cm/s. In the series on Caco-2, the Ratio is 23. The compound further displayed a logD in series [11] of 2.6. Moreover, the Kp at 168 h in series [12] is above 10. This compound displayed a bioavailability in series [13] of 10%. Besides, on Melanocortin receptor 4 [15], the EC50 stood at 3.8 nM.
